Compound activity (PubChem BioAssay)
MC4R antag cAMP = antagonists of human melanocortin 4 receptor (MC4R) | P32245 | MC4R-expressing cells, MTII-stimulated cAMP, LANCE TR-FRET | inhibition, % at 6.5 µM | 360,000 compounds, 0.48% hits | AID 540295;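 active means inhibition above its plate's cutoff, the mean of tested wells on that plate plus 3 SD, cut at about 29% in these data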;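 further: 0% = Melanotan II alone and 100% = Melanotan II plus saturating MCL0020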
Target sequence (P32245 whole entry, looked up): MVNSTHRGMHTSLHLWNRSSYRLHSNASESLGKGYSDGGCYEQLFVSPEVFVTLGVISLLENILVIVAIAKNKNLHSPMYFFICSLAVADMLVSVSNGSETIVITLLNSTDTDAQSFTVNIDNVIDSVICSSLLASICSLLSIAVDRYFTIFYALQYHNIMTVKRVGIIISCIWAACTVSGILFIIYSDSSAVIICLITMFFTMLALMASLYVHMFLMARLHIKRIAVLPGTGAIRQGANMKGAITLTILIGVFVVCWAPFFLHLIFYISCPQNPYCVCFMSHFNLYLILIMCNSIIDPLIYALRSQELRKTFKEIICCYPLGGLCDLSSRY
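Assay system: human MC4R-expressing U2OS cells; reagent: Melanotan II stimulation of cells; dosing: 6.5 µM single dose; timing: compound 30 min, challenge 1 h, detection 1 h; signal: TR-FRET cAMP assay; replicates: one well per compound, no replicates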
Myeloid diff MLP = compounds promoting myeloid differentiation | ER-HoxA9 myeloid progenitors, lysozyme-GFP differentiation, flow cytometry | calls only at 10 µM | 360,000 compounds, 1% hits | AID 624256;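 active means normalized GFP-positive differentiation at or above the plate's own cutoff, the solvent-only control mean plus 3 SD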;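 further: cells exposed to compound for four days before flow analysis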
Exocytosis inh = lytic granule exocytosis inhibition; 360,000 compounds, 0.66% hits; TALL-104 LAMP-1 surface exposure, flow cytometry; cells stimulated with thapsigargin and PMA; inhibition, % at 10 µM;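 active means inhibition above about 55%, limit read from the data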
EBI2 antag = blocks human EBI2 receptor beta-arrestin signaling; P32249; EBI2 beta-arrestin recruitment, luminescence, 7a,25-OHC stimulated; inhibition, % at 5 µM; 360,000 compounds, 0.81% hits; AID 651636; in the data active means inhibition above about 38%;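 further: enzyme fragment complementation signal reports receptor beta-arrestin coupling in cells; 0% = agonist plus DMSO wells and 100% = wells without agonist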
Target sequence (P32249 whole entry, looked up, the tested form may be a part): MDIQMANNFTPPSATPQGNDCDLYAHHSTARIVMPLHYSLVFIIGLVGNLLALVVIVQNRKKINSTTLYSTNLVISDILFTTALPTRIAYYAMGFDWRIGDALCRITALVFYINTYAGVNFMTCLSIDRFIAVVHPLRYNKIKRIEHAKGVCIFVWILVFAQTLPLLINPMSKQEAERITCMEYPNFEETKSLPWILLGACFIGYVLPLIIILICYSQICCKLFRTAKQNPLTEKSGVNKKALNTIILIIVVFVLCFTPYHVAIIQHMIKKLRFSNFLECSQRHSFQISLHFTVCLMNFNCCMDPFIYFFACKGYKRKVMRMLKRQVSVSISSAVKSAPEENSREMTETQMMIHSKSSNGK
MC4R barr agon = agonists of human melanocortin 4 receptor (MC4R) beta-arrestin; P32245; U2OS MC4R beta-arrestin complementation, luminescence; percent of melanotan II response, DMSO zero; activation, % at 8.9 µM; 360,000 compounds, 0.98% hits; AID 540308;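 active means activation above a per-plate cutoff, the mean activation of sample wells on that plate plus 3 SD, cut at about 8% in these data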
EBI2 antag conf = confirmation of human EBI2 receptor antagonists. shares compounds with EBI2 antag. EBI2 beta-arrestin luminescence, 7a,25-OHC antagonism. inhibition, % at 5 µM. 2,400 compounds, 29% hits. AID 651997;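 active means inhibition of at least 50%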
EBI2 agonist = counter-screen for EBI2 antagonists: EBI2 agonist activity. shares compounds with EBI2 antag. EBI2-expressing cells, agonist mode, luminescence, 60 min; 0% vehicle, 100% 7α,25-dihydroxycholesterol control. activation, % at 5 µM. 2,400 tested, under 10 active;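 active means activation of at least 50%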
bGal counter = counter-screen for EBI2 antagonists: E. coli beta-galactosidase inhibition; shares compounds with EBI2 antag; purified beta-galactosidase, luminescent Galacton Star, 15 min; inhibition, % at 5 µM; 2,400 compounds, 1% hits; AID 652176;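 active means replicate-average signal at least 3 plate SD below neutral wells, shown as high inhibition, flagging enzyme-inhibiting false positives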;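 further: 0% = DMSO wells with enzyme and 100% = wells lacking enzyme; higher means stronger loss of beta-gal luminescence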
Starred values were filed as active, the others as inactive; i = inactive; ? = inconclusive; · = not tested or not shown. The list is not random: actives were taken first. Their share in the collection is about 3.7%.

SMILES | MC4R antag cAMP | Myeloid diff MLP | Exocytosis inh | EBI2 antag | MC4R barr agon | EBI2 antag conf | EBI2 agonist | bGal counter
C=CCNC(=O)CN1CCN(C(c2ccccc2)c2ccccc2)CC1 | 5 | i | 0 | -19 | -1 | · | · | ·
Cc1ccc(/C=C/C(=O)N2CCN(c3cccc(C(F)(F)F)c3)CC2)cc1 | 3 | i | 0 | 83* | 5 | 76* | 1 | -3
O=C(Nc1cccnc1)c1cc(-c2cccnc2)nc2ccc(Br)cc12 | 16 | i | -1 | 21 | 2 | · | · | ·
CCN(CC)CCN(C(=O)/C=C/c1cccs1)c1nc2ccc(C)cc2s1 | -6 | ? | 4 | 0 | 0 | · | · | ·
Cn1c(NCc2ccco2)nc2c1c(=O)n(Cc1ccc(Cl)c(Cl)c1)c(=O)n2C | -1 | i | 9 | 46* | 1 | 35 | 0 | 6
C=CCN1C(=O)c2oc3ccccc3c(=O)c2C1c1ccc(O)c(OC)c1 (stereo not given) | -9 | i | 6 | 3 | -1 | · | · | ·
O=C(c1ccc(F)cc1)C1CCN(C(=O)c2ccc(Cl)cc2)CC1 | -6 | i | -2 | 83* | -1 | 54* | 0 | -12
COc1ccccc1CNS(=O)(=O)c1ccc(Br)s1 | 5 | i | -14 | -12 | -1 | · | · | ·
COC(=O)C[C@@H]1C=C[C@H](NC(=O)Nc2ccc(F)cc2)[C@@H](CO)O1 | · | i | 3 | -7 | · | · | · | ·
Cc1ccc(S(=O)(=O)N2CCCCC2)c(C)c1NS(C)(=O)=O | 7 | i | 0 | -4 | 0 | · | · | ·
Cc1cc(C(=O)N2CCCC(C)(C(=O)NS(=O)(=O)C3CC3)C2)n(C(C)(C)C)n1 (stereo not given) | 2 | i | 29 | -12 | 0 | · | · | ·
CCOc1ccc(/C=C2\SC(N3CCCCC3)=NC2=O)cc1 | -3 | i | 8 | 74* | -1 | 50* | 2 | 8
COc1ccc(N2CCN(C(=O)c3cc4c(s3)-c3ccccc3OC4)CC2)cc1 | 17 | i | 1 | 80* | 1 | 67* | 0 | -8
O=C(Nc1ccc2c(c1)OCCO2)C(CCc1ccccc1)N1CCN(C/C=C/c2ccccc2)CC1 (stereo not given) | · | i | 0 | 44* | · | 19 | -1 | -7
CCOc1cc(C(=O)OCC(=O)Nc2c(C)cccc2C)ccc1OCC(=O)N1CCOCC1 | 15 | i | -4 | -1 | -4 | · | · | ·
CC(C)N(C)c1ncnc2c1ncn2[C@H]1CN(Cc2ccc(-c3ccccc3)cc2)C[C@@H](CO)O1 | 8 | i | 4 | 57* | 4 | 46 | 0 | -13
COc1cccc(NC(=O)Cn2c3ccc(OC)cc3c3nc4n(c(=O)c32)CCS4)c1 | 1 | i | -1 | 57* | -2 | 20 | -1 | -7
O=C(/C=C/c1ccc(Cl)cc1)Nc1ccc(N2CCCCC2)cc1 | 10 | i | 1 | 44* | 1 | 10 | -1 | -2
COc1ccc([C@@H]2C[C@H]3[C@@H](CN2S(=O)(=O)c2ccccc2)C(=O)C[C@@H](c2ccc(OC)cc2)N3S(=O)(=O)c2ccccc2)cc1 | · | i | -1 | 5 | · | · | · | ·
O=C1CCC[C@@H]2C=C[C@H](c3ccc(Br)cc3)[C@H]3CCN1[C@@H]32 | · | i | 5 | 7 | · | · | · | ·
COc1cccc(N(CC(=O)NCCSc2ccc(Cl)cc2)S(C)(=O)=O)c1 | -2 | i | -3 | 87* | -2 | 69* | 1 | 9
O=C(Nc1ccccc1Oc1ccccc1)c1cccs1 | 2 | i | 0 | -16 | 1 | · | · | ·
CCOC(=O)c1cccc(N/C=C/C(=O)c2ccc(OC)c(OC)c2)c1 | 3 | i | -1 | 4 | 0 | · | · | ·
O=C(/C=C/c1ccco1)N1CCN(C/C=C/c2ccccc2)CC1 | -4 | i | 6 | 63* | 0 | 32 | 1 | 2
O=C(/C=C/c1ccc([N+](=O)[O-])cc1)N1CCN(c2ccccc2F)CC1 | 3 | i | -4 | 68* | -3 | 24 | 2 | 7
SMILES | MC4R antag cAMP | Myeloid diff MLP | Exocytosis inh | EBI2 antag | MC4R barr agon | EBI2 antag conf | EBI2 agonist | bGal counter
O=C(c1ccccc1)c1sc(Nc2ccc3c(c2)OCO3)nc1-c1ccccc1 | · | i | -1 | 50* | · | 47 | 0 | 9
COc1cc(OC)nc(C(NC(=O)C2CCN(Cc3ccc(Oc4ccccc4)cc3)CC2)c2ccccc2C)n1 (stereo not given) | 12 | i | 14 | 53* | -2 | 19 | -1 | -9
CCOc1ccc2nc(N/C(N)=N/C(=S)Nc3ccc(OC)cc3)nc(C)c2c1 | -5 | i | 0 | 44* | -3 | 7 | 1 | 4
COc1cccc(CNC(=O)C23CN(Cc4ccccc4)CC2C(c2ccc([N+](=O)[O-])cc2)=NO3)c1 (stereo not given) | 5 | i | 5 | -13 | 0 | · | · | ·
O=C(c1cc2c(F)cccc2s1)N1CCCC1 | 21 | i | -3 | 0 | -2 | · | · | ·
O=C(Cn1nc(C(=O)O)c2ccccc2c1=O)c1c[nH]c2ccccc12 | -6 | i | -3 | 77* | 1 | 69* | 1 | 5
CN1CCN(C(=O)/C=C/c2ccc(Cl)cc2)CC1 | 5 | i | -1 | 93* | -1 | 79* | 4 | 5
CN1C(=O)/C(=C/c2ccc(O)c([N+](=O)[O-])c2)NC1=S | -14 | i | 2 | 14 | -2 | · | · | ·
Cc1cccc(OCC(=O)N/N=C/c2cn[nH]c2-c2ccc(Cl)c(Cl)c2)c1 | 15 | i | 2 | 39* | 4 | 1 | 0 | -11
COc1cccc(Cn2nnc(C(=O)Nc3ccc(C)cc3)c2N)c1 | -8 | i | -1 | 12 | 0 | · | · | ·
COCC(=O)N1CCC(Oc2ccc(C(=O)NC3Cc4ccccc4C3)cc2)CC1 | 1 | i | -1 | 0 | -2 | · | · | ·
Cc1ccc(OCC(=O)N2CCN(S(=O)(=O)c3ccccc3[N+](=O)[O-])CC2)cc1 | 13 | i | -7 | 84* | 0 | 60* | 0 | -5
O=C(CSc1ccc(Cl)cc1)N1CCC(c2nc3ccccc3s2)CC1 | 7 | i | 1 | 82* | 0 | 66* | 1 | -8
O=C1CC[C@@H]2CC3(C[C@@H]4CCN1[C@H]24)Nc1cc(Cl)ccc1NC3=NC1CCCCC1 (stereo not given in full) | 9 | i | 44 | 7 | 0 | · | · | ·
O=C(O)c1ccccc1SC1CC(=O)N(c2ccccc2)C1=O (stereo not given) | -2 | i | -1 | 1 | 2 | · | · | ·
Cc1ccc(CNC(=O)C2CCN(S(=O)(=O)c3ccc(Br)s3)CC2)cc1 | -1 | i | 24 | 92* | -1 | 61* | -1 | -6
Cc1ccc2[nH]c(C(=O)N3CCN(c4cccc(Cl)c4)CC3)cc2c1 | 14 | i | 5 | 54* | 1 | 47 | 0 | 6
CC(C)Cc1nc2c(nnn2Cc2ccccc2F)c(=O)[nH]1 | 10 | i | -2 | -3 | 2 | · | · | ·
COc1ccc(NC(=O)c2cccc3c2C(=O)c2ccc(-c4cnc(OC)nc4)cc2S3(=O)=O)cc1 | 6 | i | 0 | -6 | -1 | · | · | ·
CC(C)CNC(=O)C1(C)CCCN1C(=O)c1cccnc1 (stereo not given) | 8 | i | 8 | 3 | -1 | · | · | ·
